Source: ChEMBL document CHEMBL2203053, “DNA binding acridine-thiazolidinone agents affecting intracellular glutathione” (Bioorg Med Chem, 2012)
Active and inactive are the calls of the source. The calls are words filed in the database; no cut-off is given here.

Experiments:
A2780 [1] = assay: Cytotoxicity against human A2780 cells after 48 hrs by MTT assay; assay type: functional, cell-based; conditions: A2780, 48 h
Procedure, shortened: (§1)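 HL-60, L1210 and A2780 cells were grown in RPMI 1640 with 10% FBS, penicillin and streptomycin at 37 °C, 5% CO₂; HL-60 and A2780 medium also had 2 mM glutamine. Cells were exposed to 0–30 µM for 48 or 72 h. Viability was read by MTT microculture tetrazolium assay and IC50 was determined.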

HL-60 [2] = assay: Decrease in intracellular glutathione level in human HL60 cells at 2 uM after 24 hrs by spectrophotometric analysis; assay type: functional, cell-based
HL-60 [3] = assay: Cytotoxicity against human HL60 cells after 72 hrs by MTT assay; assay type: functional, cell-based; conditions: HL-60, 72 h; procedure, shortened: as §1
Nucleic Acid [4] = assay: Ratio of acridine orange K to compound K for calf thymus DNA by spectrofluorimetry based McGhee von Hippel method; assay type: nucleic-acid assay; conditions: Bos taurus
L1210 [5] = assay: Cytotoxicity against mouse L1210 cells after 48 hrs by MTT assay; assay type: functional, cell-based; conditions: L1210, 48 h; procedure, shortened: as §1
Nucleic Acid [6] = assay: Binding affinity to calf thymus DNA assessed as hypochromicity at 25 uM by UV-visible spectrophotometry; assay type: nucleic-acid assay; conditions: Bos taurus
Procedure, shortened: (§2)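 Absorption spectra were taken in 0.01 M Tris buffer, pH 7.4. Compounds were diluted from DMSO stock to a final 25 µM. Sonicated calf thymus DNA in TE buffer was added at 0–30 µM bp, with concentration set by A260. Shift of λmax (free vs bound) and % hypochromicity were recorded.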

Nucleic Acid [7] = assay: Ratio of proflavine K to compound K for calf thymus DNA by spectrofluorimetry based McGhee von Hippel method; assay type: nucleic-acid assay; conditions: Bos taurus
HL-60 [8] = assay: Cytotoxicity against human HL60 cells after 48 hrs using trypan blue exclusion staining by DCC method; assay type: functional, cell-based; conditions: HL-60, 48 h
Procedure, shortened: (§3)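 For trypan blue dye-exclusion direct cell counting, HL-60 cells were seeded at 1 × 10⁵ cells/mL. Compound at 0–10 µM, or 1% DMSO control, was added after 24 h. Viable counts were taken after 24, 48 and 72 h. IC50 (50% inhibition of viability) came from growth curves, as mean ± S.D., n = 3.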

HL-60 [9] = assay: Induction of necrosis in human HL60 cells assessed as cell shrinking at 5 uM after 24 hrs by propidium iodide staining based fluorescence microscopy; assay type: functional
HL-60 [10] = assay: Drug uptake in human HL60 cells at 5 uM after 4 hrs by Hoechst staining based fluorescence microscopy; assay type: ADME, cell-based; conditions: hl-60, 4 h
Procedure, shortened: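 HL-60 cells were exposed to 5 µM for 4 h at 37 °C, 5% CO₂, then washed in PBS. Intrinsic blue fluorescence was viewed by optical and fluorescence microscopy. Untreated control cells were stained with Hoechst 33342 (10 µM, 10 min).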

HL-60 [11] = assay: Decrease in intracellular glutathione level in human HL60 cells at 2 uM after 2 hrs by spectrophotometric analysis; assay type: functional, cell-based
L1210 [12] = assay: Cytotoxicity against mouse L1210 cells after 72 hrs by MTT assay; assay type: functional, cell-based; conditions: L1210, 72 h; procedure, shortened: as §1
Nucleic Acid [13] = assay: Ratio of daunomycin K to compound K for calf thymus DNA by spectrofluorimetry based McGhee von Hippel method; assay type: nucleic-acid assay; conditions: Bos taurus
Nucleic Acid [14] = assay: Binding affinity to calf thymus DNA assessed as melting temperature at 5 uM at pH 7.1 by thermal denaturation assay; assay type: nucleic-acid assay; conditions: Bos taurus
A2780 [15] = assay: Drug uptake in human A2780 cells at 5 uM after 4 hrs by Hoechst staining based fluorescence microscopy; assay type: ADME, cell-based; conditions: a2780, 4 h
Nucleic Acid [16] = assay: Binding affinity to calf thymus DNA assessed as binding constant by spectrofluorimetry based McGhee von Hippel method; assay type: nucleic-acid assay; conditions: Bos taurus
Procedure, shortened: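 Fluorescence titration used compound at 26.7 µM in 0.01 M Tris buffer (pH 7.4, 24 °C). ctDNA was added stepwise from 0 to 32 µM bp at 2 µM intervals until spectra stopped changing. Excitation was 384 nm and emission was read at 410–470 nm. Binding constant K was derived by the McGhee–von Hippel method from Scatchard plot data.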

HL-60 [17] = assay: Cytotoxicity against human HL60 cells after 48 hrs by MTT assay; assay type: functional, cell-based; conditions: HL-60, 48 h; procedure, shortened: as §1
Nucleic Acid [18] = assay: Binding affinity to calf thymus DNA assessed as bathochromic shift at 25 uM by UV-visible spectrophotometry; assay type: nucleic-acid assay; conditions: Bos taurus; procedure, shortened: as §2
HL-60 [19] = assay: Cytotoxicity against BSO pretreated human HL60 cells assessed as cell viability at 1.5 uM treated 6 hrs after BSO addition measured after 48 hrs by trypan blue exclusion assay; assay type: functional, cell-based
Procedure, shortened: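 HL-60 cells were pretreated 6 h with L-buthionine-sulfoximine (10 µM), then exposed to 1.5, 3.0 or 1.0 µM compound for 48 h. Viable cells were counted by trypan blue staining and expressed as percentage of all cells.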

HL-60 [20] = assay: Cytotoxicity against human HL60 cells after 72 hrs using trypan blue exclusion staining by DCC method; assay type: functional, cell-based; conditions: HL-60, 72 h; procedure, shortened: as §3
A2780 [21] = assay: Cytotoxicity against human A2780 cells after 72 hrs by MTT assay; assay type: functional, cell-based; conditions: A2780, 72 h; procedure, shortened: as §1

SMILES: CCC(C)N1C(=O)/C(=C/C(=O)OC)S/C1=N\c1c2ccccc2nc2ccccc12 (stereo unspecified)
- IC50 (A2780 [1]): 20.8 µM
- Activity (HL-60 [2]): Active
- IC50 (HL-60 [3]): 2.1 µM
- Ratio (Nucleic Acid [4]): 10
- IC50 (L1210 [5]): 3.3 µM
- Activity (Nucleic Acid [6]): 26.3%
- Ratio (Nucleic Acid [7]): 10
- IC50 (HL-60 [8]): 2 µM
- Activity (HL-60 [9]): Active
- Drug uptake (HL-60 [10]): Active
- Activity (HL-60 [11]): Active
- IC50 (L1210 [12]): 7.5 µM
- Ratio (Nucleic Acid [13]): 10
- Tm (Nucleic Acid [14]): 75 °C
- Drug uptake (A2780 [15]): Active
- K (Nucleic Acid [16]): 2.21 ×10⁶ /M
- IC50 (HL-60 [17]): 3.4 µM
- Activity (Nucleic Acid [18]): Active
- Activity (HL-60 [19]): Active
- IC50 (HL-60 [20]): 1.7 µM
- IC50 (A2780 [21]): 12.6 µM
